UCH37 inh = human UCH37 deubiquitinating enzyme inhibition; Q9Y5K5; purified proteasome/UCH37, Ub-AMC cleavage fluorescence; inhibition, % (concentration not given with the values); 0.33% of 330,000 active; AID 588478;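 active = mean inhibition over replicate wells above about 20%, limit read from the data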;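 also: 0% = compound-free wells with enzyme and 100% = wells lacking proteasome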
Target sequence (Q9Y5K5 whole entry, looked up): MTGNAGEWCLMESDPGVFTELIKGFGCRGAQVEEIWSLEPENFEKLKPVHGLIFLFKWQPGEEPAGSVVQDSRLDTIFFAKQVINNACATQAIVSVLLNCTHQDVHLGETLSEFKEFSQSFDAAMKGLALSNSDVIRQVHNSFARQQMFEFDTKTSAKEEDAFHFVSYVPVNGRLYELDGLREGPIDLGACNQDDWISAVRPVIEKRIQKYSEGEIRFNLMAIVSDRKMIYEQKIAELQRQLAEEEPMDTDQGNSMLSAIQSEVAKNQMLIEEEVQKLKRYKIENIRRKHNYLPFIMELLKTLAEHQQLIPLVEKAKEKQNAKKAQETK
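Reagent: Ub-AMC substrate; assay system: Proteasome-associated human UCH37 deubiquitinase; controls: no-proteasome and no-compound wells; read-out: % inhibition of Ub-AMC cleavage fluorescence; timing: 30 min preincubation with enzyme, 25 min cleavage at room temperature; signal: AMC fluorescence from Ub-AMC cleavage, excitation 355 nm, emission 460 nm; buffer or medium: Tris-HCl pH 7.4 plus ovalbumin, ATP-MgCl2, DTT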
APOBEC3G inh = APOBEC3G (human) deaminase inhibition; Q9HC16; recombinant A3G, ssDNA deamination FAM/TAMRA fluorescence; inhibition, % at 20 µM; 0.28% of 330,000 active; AID 493012;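 active = inhibition of at least 40% at 20 µM, with no more than 30% in the related APOBEC3A deaminase screen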;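 also: plate controls were DMSO wells with A3G for no effect and wells lacking A3G enzyme for full effect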
A3A deaminase = blocks human APOBEC3A ssDNA deamination; recombinant A3A, FAM/TAMRA ssDNA deamination fluorescence; inhibition, % at 20 µM; 0.41% of 330,000 active; AID 493011;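 active = at least 40% inhibition at 20 µM here, with at most 30% in a related deaminase screen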;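 also: plate controls were A3A with DMSO for no effect and wells lacking A3A enzyme for full effect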
Target sequence (P31941 whole entry, looked up): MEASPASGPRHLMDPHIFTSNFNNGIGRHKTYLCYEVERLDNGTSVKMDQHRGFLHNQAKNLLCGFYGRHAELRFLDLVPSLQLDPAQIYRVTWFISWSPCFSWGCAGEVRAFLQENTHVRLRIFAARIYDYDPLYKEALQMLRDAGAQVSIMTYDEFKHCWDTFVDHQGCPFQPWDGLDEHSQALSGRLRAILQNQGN
GASC-1 inh = blocks human GASC-1 demethylase activity; GST-JMJD2C(1-420) H3K9me3 demethylation, DELFIA europium; inhibition, % at 2.35 µM; 0.069% of 330,000 active;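 active = more than half of a compound's replicate wells show inhibition beyond 50%, single wells judged on their own value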;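 also: signal counts dimethyl H3K9 product captured on neutravidin plate; 0% = median of DMSO wells and 100% = 0.3 times that DMSO median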
* hit, by the source's call; . = no result shown. Sampled rows, rich in hits. Any-hit rate of the full collection: about 0.97%.

SMILES	UCH37 inh	APOBEC3G inh	A3A deaminase	GASC-1 inh
CCN1CCN(C2=CC3=CC(=C(C#N)C#N)CCC3CC2)CC1 (stereo not given)	32*	.	.	.
NS(=O)(=O)c1ccc(N=Nc2c(=O)[nH]n3c(=O)c4c([nH]c23)CCCC4)cc1	21*	-4	2	-10
O=C(CNC(=O)c1ccc(S(=O)(=O)N2CCCC2)cc1)NN=Cc1ccco1	0	.	.	.
N#CC(C#N)=C1C=C2C=C(N3CCCCCC3)CCC2CC1 (stereo not given)	4	.	.	0
CCc1ccc[n+](-c2[nH]c(=O)sc2C=NNC([S-])=Nc2ccccc2)c1	22*	.	.	.
O=c1[nH]n2c(=O)c3c([nH]c2c1N=Nc1cccc(Cl)c1)CCC3	18	.	.	5
O=C1c2ccc([N+](=O)[O-])cc2C(=O)N1Cc1cccnc1	1	11	2	52*
C=CCN1C(=O)[C@H]2CCC=C[C@H]2[C@@H]1c1cccc(C)c1	24*	6	5	.
Cc1ccc(C(=O)c2c(C)oc3c2C(=O)C(=O)c2ccccc2-3)cc1	42*	-9	-2	4
Cc1ccc(-c2cc(-c3ccccc3O)nc(NN=Cc3cccnc3)n2)cc1	1	.	.	.
O=C(CNC(=O)/C(=C\c1ccc(F)cc1)NC(=O)c1ccccc1)OCc1ccccc1	27*	-8	-1	0
O=[N+]([O-])c1cc(-c2cnc3ccccc3n2)ccc1Oc1ccc(F)cc1	3	-8	-3	62*
O=C(COc1ccc(Br)cc1)Nc1ccccc1N1CCCC1	28*	-7	-2	6
CC(=O)C(Sc1nc(N2CCOCC2)nc(N2CCOCC2)n1)C(=O)Nc1ccccc1 (stereo not given)	9	-5	-4	70*
Nc1nonc1-n1nnc(C(=O)NN=Cc2ccc(Cl)cc2Cl)c1CN1CCOCC1	8	.	.	.
NC(=NOC(=O)C1CC1)c1ccc([N+](=O)[O-])s1	8	.	.	.
CN(C)c1ccc(N=Cc2nc(-c3ccccc3)oc2OC(=O)c2ccccc2)cc1	8	6	0	77*
CCn1nnnc1SCC(=O)N1CCN(c2ccccc2)CC1	-1	0	-1	-2
O=C1C(Cl)=C(NCc2cccnc2)C(=O)c2ccccc21	25*	-7	-4	-8
O=C(O)c1cc(O)c2c(c1)[C@@H]([C@H]1c3cc(C(=O)O)cc(O)c3C(=O)c3c(O[C@@H]4O[C@H](CO)[C@@H](O)[C@H](O)[C@H]4O)cccc31)c1cccc(O[C@@H]3O[C@H](CO)[C@@H](O)[C@H](O)[C@H]3O)c1C2=O	3	88	98	91*
Cc1ccsc1C=Nn1c(-c2ccccc2)n[nH]c1=S	1	.	.	.
Cc1nc2cc(NC(=O)N3CCN(c4ccccn4)CC3)ccc2o1	-2	-6	0	3
O=C(CC1SC(=Nc2ccccc2)N(CCCCO)C1=O)NCc1ccccc1 (stereo not given)	26*	-2	1	-6
CCOc1ccc(C=c2sc3nc(-c4ccco4)nn3c2=O)cc1OCC	7	.	.	.
COC(=O)C(Cc1ccccc1)NC(=O)c1cc(=O)[nH]c2ccccc12 (stereo not given)	-4	-5	-3	-14
SMILES	UCH37 inh	APOBEC3G inh	A3A deaminase	GASC-1 inh
O=C(NN=Cc1ccc(OC(=O)c2ccccc2Cl)cc1)c1cc(O)cc(O)c1	22*	.	.	.
COc1cccc(NC(=O)c2ccc(NC(C)=O)cc2)c1	26*	5	1	-4
Cc1c(Cl)c(-c2n[nH]c(=S)n2CC(C)C)nn1C	5	28	5	19
COc1ccc(S(=O)(=O)N2CCN(C(=O)c3cnc(C)cn3)CC2)cc1	34*	-3	0	-9
O=C(NCc1ccccc1Cl)C1CCN(C(=O)c2ccco2)CC1	3	-2	1	58*
S=C1Cc2ccccc2N1	81*	.	.	-38
O=C(NNC1CC(=O)N(c2ccc(Cl)cc2)C1=O)c1ccccn1 (stereo not given)	26*	-5	0	1
O=C(COC(=O)c1ccc(F)c(S(=O)(=O)N2CCOCC2)c1)NC1CC1	3	6	1	-12
COc1cc(/C=C2\S/C(=N/S(=O)(=O)c3ccccc3)NC2=O)c([N+](=O)[O-])cc1OC	23*	-6	-1	-21
CCN1C(=O)/C(=C/C=C2/SCCN2C)SC1=S	8	-1	1	16
COc1ccc(C=NNC(=O)c2ccccc2O)cc1Cn1cc(Cl)cn1	-50	.	.	.
CCCCC[n+]1ccn(C2=C([O-])c3ccccc3C(=O)/C2=N\S(=O)(=O)c2ccc(Br)cc2)c1	7	-5	-3	-22
OC12CCCCC1C(c1ccc3c(c1)OCO3)N(Cc1ccc(F)cc1)CC2 (stereo not given)	29*	-10	-4	-1
O=C(Nc1ccc2nc(-c3ccco3)c(-c3ccco3)nc2c1)N1CCN(c2ccccn2)CC1	-7	-5	43*	17
CCOC(=O)c1[nH]c(C)c(/C(O)=C2\C(=O)C(=O)N(CCN(C)C)C2c2ccncc2)c1C (stereo not given)	29*	-3	-5	0
Cc1cccc(C=NNc2nncc3ccccc23)c1	6	.	.	.
CC(=O)Nc1ccc(C(=O)NN=Cc2ccc(F)cc2)cc1	1	.	.	.
O=c1c(O)cccc2cc(O)c(O)c(O)c12	13	88	96	87*
O=C1C2C(c3ccccc3)C=CC(c3ccccc3)C2C(=O)N1c1ccncc1 (stereo not given)	3	5	4	-5
Cc1cc(C)c2c(CC(=O)O)coc2c1	29*	-1	-3	2
C=CCON=C(C)c1c(O)c(CC)c(-c2ccccc2)n(-c2ccccc2)c1=O	-1	.	.	.
CCCCC#Cc1cncc(C(=O)NN=Cc2cccc(OC)c2)c1	3	.	.	.
COC(=O)CCCCCCCCC(O)CN(C)C (stereo not given)	-1	0	1	3
CCOC(=O)C(=NNc1ccc(OC)cc1)c1csc(Nc2ccccc2)n1	1	.	.	.
CN(C(=O)C12CC3CC(CC(C3)C1)C2)C1(C)CCS(=O)(=O)C1 (stereo not given)	30*	-6	-3	-3
SMILES	UCH37 inh	APOBEC3G inh	A3A deaminase	GASC-1 inh
CCOC(=O)c1c(-c2ccccc2)csc1NC(=O)CCN1C(=O)c2ccccc2C1=O	-1	-3	2	-5
COc1ccc2c(c1)OC[C@H]1[C@H]2N2C(=O)CNC(=O)[C@@]2(C)[C@H]1c1ccccc1	3	1	-2	59*
CCOC(=O)C1=C(C)N=c2sc(=Cc3ccc(OCC(=O)O)cc3)c(=O)n2C1c1ccccc1 (stereo not given)	2	.	.	.
Cc1ccccc1NC(=S)C1=C(O)c2sccc2N(C)S1(=O)=O	23*	-3	-1	-7
N#CC1=C(N)NC(SCc2ccccc2)=C(C#N)C12CCCC2	21*	-4	0	0
C/C=C/c1ccc(OCC(=O)Nc2ccc(C(N)=O)cc2)c(OC)c1	-2	-6	0	-5
Cc1ccc(-c2ccc(C=N/N=C3/NC(=O)C(CC(=O)O)S3)o2)c([N+](=O)[O-])c1 (stereo not given)	25*	.	.	.
CCc1n[nH]c(=S)n1N=Cc1ccc(NC(C)=O)cc1	8	.	.	.

Screening results deposited in PubChem by several laboratories.
